Test [1] has as its target T1, 5-hydroxytryptamine receptor 2A (Rattus norvegicus, UniProt P14842). Nature of the test: Displacement of [3H]MDL100907 from 5HT2A receptor in Sprague-Dawley rat brain by liquid scintillation spectroscopy. A digest of the protocol: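 Frontal cortex from male Sprague-Dawley rat brains, washed in 50 mM Tris-HCl pH 7.4 and resuspended in buffer with 0.5 mM Na2EDTA, 10.0 μM pargyline, 5.7 mM CaCl2 and 0.1% ascorbate. Cinanserin (10 μM) defined nonspecific binding. Bound label was collected by GF/C filtration and counted. Values from ≥3 experiments, each in triplicate.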
(In a radioligand displacement assay an active substance lowers the binding of a labelled ligand.)

Test [2] deals with 5-hydroxytryptamine receptor 2A (Rattus norvegicus) (UniProt P14842). Nature of the test: Agonist activity at Sprague-Dawley rat 5HT2A receptor by drug discrimination assay. In kind it is functional. The following applies: filed as agonist.
Chain of 5-hydroxytryptamine receptor 2A (Rattus norvegicus) (P14842 whole entry): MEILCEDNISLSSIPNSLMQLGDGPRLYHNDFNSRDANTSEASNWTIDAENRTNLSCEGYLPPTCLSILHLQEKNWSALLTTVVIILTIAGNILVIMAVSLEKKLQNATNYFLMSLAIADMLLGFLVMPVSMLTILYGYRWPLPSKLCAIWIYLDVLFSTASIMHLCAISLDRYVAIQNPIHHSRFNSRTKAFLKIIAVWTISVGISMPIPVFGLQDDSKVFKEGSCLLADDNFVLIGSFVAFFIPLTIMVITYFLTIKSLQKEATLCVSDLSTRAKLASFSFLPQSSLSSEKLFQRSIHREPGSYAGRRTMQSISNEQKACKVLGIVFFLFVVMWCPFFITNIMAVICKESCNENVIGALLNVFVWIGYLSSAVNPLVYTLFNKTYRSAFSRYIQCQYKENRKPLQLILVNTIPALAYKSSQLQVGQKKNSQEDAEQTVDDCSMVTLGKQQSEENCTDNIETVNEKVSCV
For test [3] the target is unchanged. Nature of the test: Antagonist activity at Sprague-Dawley rat 5HT2A receptor by drug discrimination assay. To be noted: filed as antagonist. In kind it is functional.
The target of test [4] is T1, 5-hydroxytryptamine receptor 2A. Nature of the test: Displacement of [3H]ketanserin from 5HT2A receptor in Sprague-Dawley rat brain by liquid scintillation spectroscopy.

In general, Ki refers to the equilibrium dissociation constant of an inhibitor or competing ligand from its target.

T1 sequence (P14842 whole entry): as above

With `CN(C)CCc1c[nH]c2ccccc12`, the Ki in test [1] stood at 1640 nM. In test [2], the Efficacy result was “Agonist”.
Take `CN(C)CCc1c[nH]c2sccc12`: the Efficacy result in test [3] is “Antagonist”. Moreover, in test [1], the affinity corresponds to a Ki of 3680 nM.
Consider `CN(C)CCc1c[nH]c2ccsc12`, for which the Efficacy entry in test [3] is “Antagonist”. The compound further returned an inhibitory constant (Ki) in test [1] of 4610 nM.
`COc1cc(CCN)cc(OC)c1OCCc1ccccc1`: the Efficacy result in test [3] is “Antagonist”. In test [4], this compound gave an inhibition constant (Ki) of 59 nM.
Turning to `COc1cc(CCN)cc(OC)c1OC`, the Efficacy entry in test [2] is “Agonist”.
As for `Cc1nc2sccn2c(=O)c1CCN1CCC(=C(c2ccc(F)cc2)c2ccc(F)cc2)CC1`, the Efficacy result in test [3] is “Antagonist”.
Take `NCCc1c2c(c(Br)c3c1OCC3)OCC2`: in test [2], the Efficacy entry is “Agonist”.
Same read-out and setting: with `NCCc1c2c(cc3c1OCC3)OCC2` the entry was “Agonist”.
Turning to `COc1cc(C)cc(OC)c1CC(C)N` (racemic), the Ki in test [4] was 351 nM. Further, in test [2], the Efficacy result is “Agonist”.
With `CSc1c2c(c(CC(C)N)c3c1OCC3)CCO2` (racemic), in test [1], the affinity corresponds to a Ki of 476 nM. In other words, the sub-micromolar range.
As for `COc1cc2c(cc1Br)OCCC(N)C2` (racemic), in test [4], the affinity, expressed as Ki, was 422 nM.
With `CSc1cc(CC(C)N)c(SC)cc1C` (racemic), the Efficacy result in test [3] was “Antagonist”. The compound also yielded a Ki in test [4] of 177 nM.
Regarding `CC(N)Cc1c2ccccc2c(Br)c2ccccc12` (racemic), the Efficacy entry in test [3] was “Antagonist”. The compound further had a Ki in test [1] of 313 nM.
The like results for `CC(N)Cc1cc(F)c(Br)cc1F` (racemic) were, in that order, “Antagonist” and 2510 nM.
The compound `COc1cc(CC(C)N)c(OC)cc1I` (racemic) displayed a Ki in test [4] of 19 nM. For the same compound, the Efficacy entry in test [2] is “Agonist”.
For `COc1cc(C(F)(F)F)c(OC)cc1CC(C)N` (racemic), in that order: 33 nM and “Agonist”.
With `CC(N)Cc1c2c(c(Br)c3c1OCC3)OCC2` (racemic), in test [2], the Efficacy entry was “Agonist”.
Same read-out and setting: to `CC(N)Cc1c2ccoc2c(Br)c2ccoc12` (racemic) belongs “Agonist”; to `CCc1cc(OC)c(CC(C)N)cc1OC` (racemic), “Agonist”.
As for `COc1cc(CC(C)N)c(OC)cc1Br` (racemic), the Efficacy entry in test [2] was “Agonist”.
Compound `COc1cc(CC(C)N)c(OC)cc1C` (racemic) [DOM] yielded a Ki in test [4] of 100 nM.
As for `CN(C)CCc1c[nH]c2cccc(O)c12` [PSILOCIN], the Ki in test [1] worked out at 323 nM. Also, the Efficacy result in test [2] is “Agonist”.

These data come from ChEMBL document CHEMBL1149846, “The role of lipophilicity in determining binding affinity and functional activity for 5-HT2A receptor ligands” (Bioorg Med Chem, 2008).
